Screening data (PubChem)
NALP1 yeast inh: inhibitors of NALP1 inflammasome in yeast. S. cerevisiae NALP1/ASC/caspase-1 growth, X-gal OD620, 72 h. inhibition, % at 10 µM. hit rate 0.61% among 280,000; in the data active = inhibition mostly above about 24%, no sharp cut-off; inactive = mostly below about 32%
MC4R antagonist: blocks human MC4R cAMP signaling | P32245 | MC4R-expressing cells, MTII-stimulated cAMP, LANCE TR-FRET | inhibition, % at 6.5 µM | hit rate 0.48% among 360,000 | AID 540295;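 active = inhibition above its plate's cutoff, the mean of tested wells on that plate plus 3 SD, cut at about 29% in these data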;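 also: 0% = Melanotan II alone and 100% = Melanotan II plus saturating MCL0020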
Target sequence (P32245 whole entry, looked up): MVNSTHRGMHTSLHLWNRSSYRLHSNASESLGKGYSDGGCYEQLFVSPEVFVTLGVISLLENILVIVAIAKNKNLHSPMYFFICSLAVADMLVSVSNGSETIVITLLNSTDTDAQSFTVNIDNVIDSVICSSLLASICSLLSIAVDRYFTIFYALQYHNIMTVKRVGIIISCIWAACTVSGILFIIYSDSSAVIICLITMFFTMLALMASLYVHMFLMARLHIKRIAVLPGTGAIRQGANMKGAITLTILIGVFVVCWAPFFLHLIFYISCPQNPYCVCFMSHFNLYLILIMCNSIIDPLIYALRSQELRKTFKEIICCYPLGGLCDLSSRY
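Material: human MC4R-expressing U2OS cells. Probe or stimulus: Melanotan II challenge. Dosing: 6.5 µM single dose. Times: 30-min compound, 1-h challenge, 1-h detection, room temperature. Technique: TR-FRET with Eu-cAMP and labeled anti-cAMP, 671 nm. Replication: singlicate.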
Tb MetRS inh: Trypanosoma brucei MetRS inhibition. inhibition, % at 11.9 µM. purified T. brucei MetRS, ATP depletion, Kinase-Glo luminescence. hit rate 0.4% among 360,000;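 active = inhibition above a per-plate cutoff of the control wells' mean inhibition plus 3 SD, cut at about 5.5% in these data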;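 also: 0% = DMSO wells median and 100% = median of wells with control inhibitor compound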
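Assay system: T. brucei methionyl-tRNA synthetase, purified | Medium: HEPES buffer with MgCl2, KCl, DTT, spermine, BSA, pyrophosphatase | Compound: 11.9 µM single point | Incubation: 15 min enzyme-compound preincubation, 2 h reaction, 10 min detection, 25 °C | Measured by: Kinase-Glo luciferase luminescence reporting remaining unconsumed ATP | Measure: % inhibition normalized to control-well medians | Replication: Singlicate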
A1 inh: inhibitors of the anti-apoptotic protein A1, read as caspase activation; MEF A1-2A-BIM cells, Caspase-Glo 3/7 luminescence, 3 h; percent of clofoctol response, vehicle zero; caspase activation, % (no concentration beside the values); hit rate 0.066% among 330,000; AID 2462;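 active = over half of replicate activation scores above 10%, or exactly half above 10 with the replicate mean above 10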
NALP3 yeast inh: inhibitors of NALP3 inflammasome in yeast | Yeast reconstituted NLRP3/ASC/caspase-1, beta-gal luminescence, 24 h | AID 2825 | inhibition, % at 10 µM | hit rate 0.39% among 330,000;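 active = inhibition of 50% or more; inactive = inhibition below 50%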;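 also: plate controls were induced DMSO wells for no effect and uninduced yeast grown without galactose for full effect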
MC4R ag barr: human MC4R agonism via beta-arrestin; activation, % at 8.9 µM; hit rate 0.98% among 360,000; P32245; U2OS MC4R beta-arrestin complementation, luminescence; percent of melanotan II response, DMSO zero;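 active = activation above a per-plate cutoff, the mean activation of sample wells on that plate plus 3 SD, cut at about 8% in these data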
Starred values were filed as active, the others as inactive. In the library only some 2.5% were active in any assay of this set; here they are far more common.

Results for Cc1ccc(S(=O)(=O)N2CCN(c3ncccn3)CC2)c(C)c1 ?
MC4R antagonist: 0.6; Tb MetRS inh: -0.7; A1 inh: -2.6; NALP3 yeast inh: 37.6; MC4R ag barr: -0.4

What do the screens show for `Cc1c(Cl)ccc(S(=O)(=O)N2CCN(C)CC2)c1Cl`?
MC4R antagonist: 5.8; Tb MetRS inh: -0.5; MC4R ag barr: 2.5

Results for COc1ccc(N2C(=S)N=C(Nc3ccccc3)C23CCCCC3)cc1 ?
NALP1 yeast inh: 7.7; MC4R antagonist: 19.6; Tb MetRS inh: 0.1; A1 inh: 0.3; NALP3 yeast inh: 11.5; MC4R ag barr: 13.9*

What do the screens show for `CCCCc1ccc(NC(=O)Nc2cc(C)nn2C)cc1`?
NALP1 yeast inh: -1.8; MC4R antagonist: 6.5; Tb MetRS inh: -0.8; A1 inh: inconclusive; NALP3 yeast inh: 7.8; MC4R ag barr: -0.3

How did CC1(Oc2cccc(F)c2)CCN(Cc2ccc(-c3ccccn3)cc2)C1 (centres undefined) do in these assays?
MC4R antagonist: 10.3; Tb MetRS inh: -0.1; MC4R ag barr: 8.6*

How did c1ccc(CN2CCC3CC2c2ccc(N4CCOCC4)cc23)cc1 (centres undefined) do in these assays?
MC4R antagonist: 12.5; Tb MetRS inh: -1.0; MC4R ag barr: -0.2

How did Cc1ccc(Sc2c(C)nn(C(=O)c3cccc(S(=O)(=O)N4CCOCC4)c3)c2C)cc1 do in these assays?
NALP1 yeast inh: -0.9; MC4R antagonist: -0.4; Tb MetRS inh: 0.5; A1 inh: 0.1; NALP3 yeast inh: 0.6; MC4R ag barr: 9.2*

How did Cc1ccccc1OCc1csc(N)n1 do in these assays?
NALP1 yeast inh: 45.0*; MC4R antagonist: -0.3; Tb MetRS inh: -0.3; A1 inh: -0.7; NALP3 yeast inh: 24.2; MC4R ag barr: -2.3

What do the screens show for `NC(=O)C1(N2CCCCC2)CCN(C(=S)Nc2ccc(F)cc2)CC1`?
NALP1 yeast inh: 19.2; MC4R antagonist: -2.3; Tb MetRS inh: -1.1; A1 inh: 2.4; NALP3 yeast inh: 1.9; MC4R ag barr: 8.5*

Results for O=C(Cn1c(=O)oc2ccccc21)Nc1ccc(Cl)cc1Cl ?
NALP1 yeast inh: -3.8; MC4R antagonist: -1.5; Tb MetRS inh: -0.5; A1 inh: 2.0; NALP3 yeast inh: -7.7; MC4R ag barr: -1.8

What do the screens show for `COc1ccc(N2CCN(C(=O)C(=O)c3c[nH]c4ccccc34)CC2)cc1`?
NALP1 yeast inh: 13.8; MC4R antagonist: 2.0; Tb MetRS inh: 4.8; A1 inh: 0.7; NALP3 yeast inh: 13.2; MC4R ag barr: -2.8

Results for COCCNS(=O)(=O)c1cccn1-c1ncc(C(F)(F)F)cc1Cl ?
NALP1 yeast inh: 40.2*; MC4R antagonist: 6.5; Tb MetRS inh: 0.3; A1 inh: 1.1; NALP3 yeast inh: -9.0; MC4R ag barr: -0.9

What do the screens show for `c1ccc(N2CCN(c3ncccn3)CC2)cc1`?
NALP1 yeast inh: 26.5*; MC4R antagonist: -5.3; Tb MetRS inh: -0.5; A1 inh: -3.8; NALP3 yeast inh: 45.7; MC4R ag barr: 3.0

Results for Cc1ccc(C(=O)ONc2ccc(N=O)cc2)cc1 ?
NALP1 yeast inh: 43.8; MC4R antagonist: -0.7; Tb MetRS inh: 0.1; A1 inh: -1.4; NALP3 yeast inh: 15.2; MC4R ag barr: 0.9

Results for Cc1cc(NC(=O)COc2ccc3c(C)c(C)c(=O)oc3c2)no1 ?
MC4R antagonist: 5.1; Tb MetRS inh: -0.1; MC4R ag barr: -0.2

How did COc1ccc(NC(=O)c2ccc(NC3CC(=O)N(c4ccc(C)cc4C)C3=O)cc2)cc1 (centres undefined) do in these assays?
NALP1 yeast inh: 2.6; MC4R antagonist: 9.7; Tb MetRS inh: 1.2; A1 inh: 1.0; NALP3 yeast inh: -4.5; MC4R ag barr: 8.2*

Results for OC(c1cccc(F)c1)c1ncc(-c2ccc3ccccc3c2)[nH]1 (centres undefined) ?
MC4R antagonist: 6.5; Tb MetRS inh: 1.4; MC4R ag barr: -1.8

What do the screens show for `C[C@H]1CN([C@@H](C)CO)C(=O)c2cccc(NC(=O)c3cnccn3)c2O[C@@H]1CN(C)S(=O)(=O)c1ccc(F)cc1`?
MC4R antagonist: 11.4; Tb MetRS inh: 0.1; A1 inh: 2.0; NALP3 yeast inh: 16.6; MC4R ag barr: -0.3

How did Cc1ccc(C)c(S(=O)(=O)N2CCN(c3ncccn3)CC2)c1 do in these assays?
NALP1 yeast inh: 33.8*; MC4R antagonist: 6.0; Tb MetRS inh: 0.5; A1 inh: 0.2; NALP3 yeast inh: 42.6; MC4R ag barr: -2.5

How did CC(C)Cn1c(N)c(C(=O)CSc2n[nH]c(N)n2)c(=O)n(C)c1=O do in these assays?
MC4R antagonist: 3.5; Tb MetRS inh: -0.2; A1 inh: -0.3; NALP3 yeast inh: 6.9; MC4R ag barr: -2.3

How did Cc1ccc(C(=O)ONc2ccc(N=NC(=O)c3ccccc3O)cc2)cc1 do in these assays?
NALP1 yeast inh: 42.5*; MC4R antagonist: 7.9; Tb MetRS inh: -0.4; A1 inh: -5.5; NALP3 yeast inh: 7.6; MC4R ag barr: 0.4

What do the screens show for `CC1(C)CC(=O)C=C(Nc2cccc(Cl)c2Cl)C1`?
MC4R antagonist: 8.6; Tb MetRS inh: 0.0; A1 inh: 0.2; NALP3 yeast inh: 0.1; MC4R ag barr: -0.6

How did COc1ccc(N2CCN(CC(=O)c3c[nH]c4ccccc34)CC2)cc1 do in these assays?
NALP1 yeast inh: -2.4; MC4R antagonist: 1.4; Tb MetRS inh: 3.8; A1 inh: 1.4; NALP3 yeast inh: 11.4; MC4R ag barr: -0.8

What do the screens show for `C=CCn1c(=O)c2ccc(C(=O)NCc3ccccc3)cc2n(Cc2cccc(Cl)c2)c1=O`?
NALP1 yeast inh: 30.3; MC4R antagonist: -29.9; Tb MetRS inh: -1.0; A1 inh: -0.9; NALP3 yeast inh: 5.9; MC4R ag barr: 9.5*

How did OCC(O)C(O)C(O)C(O)c1nc2ccccc2[nH]1 (centres undefined) do in these assays?
NALP1 yeast inh: 25.1*; MC4R antagonist: 2.3; Tb MetRS inh: 0.0; A1 inh: 1.0; NALP3 yeast inh: 4.8; MC4R ag barr: -1.0

What do the screens show for `CC(=O)c1cccc(NC(=O)C(C)OC(=O)c2cccc(S(=O)(=O)N3CCN(C)CC3)c2)c1` (centres undefined)?
MC4R antagonist: 2.3; Tb MetRS inh: -0.1; A1 inh: 0.2; NALP3 yeast inh: 2.8; MC4R ag barr: 0.2

How did Cc1c(NC(=O)c2cccc(F)c2)c(=O)n(-c2ccccc2)n1C do in these assays?
NALP1 yeast inh: 20.9; MC4R antagonist: 15.6; Tb MetRS inh: 0.4; A1 inh: -0.1; NALP3 yeast inh: 9.6; MC4R ag barr: -0.2

How did Cc1ccc(-n2ncc3c(NCc4ccccc4)ncnc32)cc1 do in these assays?
NALP1 yeast inh: 40.7*; MC4R antagonist: 7.4; Tb MetRS inh: -0.2; A1 inh: -0.4; NALP3 yeast inh: 17.8; MC4R ag barr: 0.3

What do the screens show for `CCc1nc2ccc(C(=O)NCC3CCCCC3)cn2c1N(C)C(=O)c1cccc(OC)c1`?
MC4R antagonist: -4.3; Tb MetRS inh: 0.4; MC4R ag barr: -2.6

How did COCCOC(=O)/C(=C/c1ccc(OC(=O)c2ccccc2)cc1)C(C)=O do in these assays?
NALP1 yeast inh: 61.3*; MC4R antagonist: 18.6; Tb MetRS inh: 0.1; A1 inh: 0.3; NALP3 yeast inh: 24.7; MC4R ag barr: 2.0
